The target in experiment [1] is T1, Adenosine receptor A2b (Homo sapiens) (UniProt P29275).
T1 sequence (whole entry): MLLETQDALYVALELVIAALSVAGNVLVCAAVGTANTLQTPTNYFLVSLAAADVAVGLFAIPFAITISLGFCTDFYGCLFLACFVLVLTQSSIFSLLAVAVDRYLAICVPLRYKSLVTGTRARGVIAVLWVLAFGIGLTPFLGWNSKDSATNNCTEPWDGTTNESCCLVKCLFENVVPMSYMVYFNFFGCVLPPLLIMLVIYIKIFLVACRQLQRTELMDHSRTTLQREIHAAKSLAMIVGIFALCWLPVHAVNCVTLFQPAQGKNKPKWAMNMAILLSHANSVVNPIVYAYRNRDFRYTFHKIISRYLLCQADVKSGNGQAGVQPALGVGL
In words: Relative activation of human Adenosine A2B receptor at 10 uM treatment compared to 10 uM Cl-IB-MECA. Format: functional.

Experiment [2] concerns the target T2, Adenosine receptor A3 (Homo sapiens) (UniProt P0DMS8).
T2 sequence (whole entry): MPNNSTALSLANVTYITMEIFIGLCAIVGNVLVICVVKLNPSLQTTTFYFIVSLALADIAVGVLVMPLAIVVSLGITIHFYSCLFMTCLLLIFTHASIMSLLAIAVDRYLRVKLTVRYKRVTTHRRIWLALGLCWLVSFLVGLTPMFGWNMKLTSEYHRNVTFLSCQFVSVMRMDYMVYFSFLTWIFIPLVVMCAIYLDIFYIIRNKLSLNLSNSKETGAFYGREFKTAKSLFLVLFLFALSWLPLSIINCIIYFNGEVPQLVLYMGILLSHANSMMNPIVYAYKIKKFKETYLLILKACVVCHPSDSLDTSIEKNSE
In words: Relative activation of human Adenosine A3 receptor expressed in CHO cells at 10 uM treatment compared to 10 uM Cl-IB-MECA. Format: functional, cell-based.

The target of experiment [3] is T3, Adenosine receptor A3 (Rattus norvegicus, UniProt P28647).
T3 sequence (P28647 whole entry): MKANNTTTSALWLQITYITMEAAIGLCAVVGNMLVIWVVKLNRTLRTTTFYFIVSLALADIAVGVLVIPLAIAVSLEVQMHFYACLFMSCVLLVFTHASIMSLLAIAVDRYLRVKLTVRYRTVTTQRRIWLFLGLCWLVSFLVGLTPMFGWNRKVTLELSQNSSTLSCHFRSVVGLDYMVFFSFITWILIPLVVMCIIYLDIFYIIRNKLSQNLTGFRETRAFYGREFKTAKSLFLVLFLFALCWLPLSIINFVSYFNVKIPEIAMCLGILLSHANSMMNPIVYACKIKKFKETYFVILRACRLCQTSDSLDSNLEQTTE
In words: Inhibition of [125I]AB-MECA binding to rat Adenosine A3 receptor expressed in CHO cells. Format: cell-based.

Experiment [4] addresses T4, Adenosine receptor A1 (Homo sapiens, UniProt P30542).
T4 sequence (P30542 whole entry): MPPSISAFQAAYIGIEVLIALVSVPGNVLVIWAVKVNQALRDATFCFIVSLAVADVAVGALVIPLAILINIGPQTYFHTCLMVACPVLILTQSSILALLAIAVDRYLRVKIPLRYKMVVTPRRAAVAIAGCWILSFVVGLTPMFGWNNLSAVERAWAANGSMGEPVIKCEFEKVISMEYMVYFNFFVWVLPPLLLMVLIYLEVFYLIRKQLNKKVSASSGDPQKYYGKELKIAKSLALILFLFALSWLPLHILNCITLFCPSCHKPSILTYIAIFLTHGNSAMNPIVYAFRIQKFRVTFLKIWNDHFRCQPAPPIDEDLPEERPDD
In words: Inhibition of [3H]R-PIA binding to human Adenosine A1 receptor expressed in CHO cells. The class given is cell-based.

The target in experiment [5] is T5, Adenosine receptor A3 (Homo sapiens, UniProt P0DMS8).
T5 sequence (P0DMS8 whole entry): T2 sequence (whole entry)
In words: Inhibition of [125I]-AB-MECA binding to human Adenosine A3 receptor expressed in CHO cells. Format: cell-based.

The target of experiment [6] is T6, Adenosine receptor A2a (Homo sapiens, UniProt P29274). In words: Inhibition of [3H]-CGS- 21680 binding to human Adenosine A2A receptor expressed in CHO cells. Format: cell-based.
The target of experiment [7] is T6, Adenosine receptor A2a. In words: Displacement of [3H]-CGS- 21680 from human Adenosine A2A receptor expressed in CHO cells at 10 uM. Format: cell-based. The method, boiled down:
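Human A2A receptor stably expressed in adherent CHO cells. Competition binding used [3H]CGS 21680 as the radioligand.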
For orientation: In a radioligand displacement assay an active substance lowers the binding of a labelled ligand.

Four molecules from ChEMBL document CHEMBL1142719 (J Med Chem, 2005) can be followed below.

T6 sequence (P29274 whole entry): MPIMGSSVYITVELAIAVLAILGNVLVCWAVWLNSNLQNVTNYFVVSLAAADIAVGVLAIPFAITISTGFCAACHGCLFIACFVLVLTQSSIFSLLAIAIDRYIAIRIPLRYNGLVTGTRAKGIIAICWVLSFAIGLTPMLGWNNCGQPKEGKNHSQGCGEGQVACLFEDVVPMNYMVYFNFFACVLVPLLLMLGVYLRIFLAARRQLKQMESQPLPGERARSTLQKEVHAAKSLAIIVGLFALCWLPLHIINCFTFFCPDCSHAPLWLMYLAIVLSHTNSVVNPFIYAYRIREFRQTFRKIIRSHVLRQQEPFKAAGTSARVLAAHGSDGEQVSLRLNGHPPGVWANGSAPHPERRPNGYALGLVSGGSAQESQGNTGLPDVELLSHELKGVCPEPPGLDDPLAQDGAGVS

Take `CNC(=O)[C@]12C[C@@H]1[C@@H](n1cnc3c(NCc4cccc(Br)c4)nc(Cl)nc31)[C@H](O)[C@@H]2O`: the values for the Activation in experiment [1] and in experiment [2] were 38% and 100%, respectively. The inhibitory constant (Ki) in experiment [3] was determined as 0.76 nM; in experiment [4], 270 nM; in experiment [5], 0.38 nM; in experiment [6], 1300 nM.

For the molecule `CNc1ncnc2c1ncn2[C@@H]1O[C@H](CO)[C@@H](O)[C@H]1O`, the Activation in experiment [1] is 16%. For the same molecule, the inhibition constant (Ki) turned out to be 6400 nM in experiment [3], 6000 nM in experiment [4] and 9.3 nM in experiment [5]. Besides, in experiment [7], the Displacement worked out at 17%.

With `CNC(=O)[C@]12C[C@@H]1[C@@H](n1cnc3c(NCC(c4ccccc4)c4ccccc4)nc(Cl)nc31)[C@H](O)[C@@H]2O`, the values for the Activation in experiment [1] and in experiment [2] were 46% and 107%, respectively. For the same molecule, the Ki in experiment [3] turned out to be 10 nM; in experiment [4] it was 1300 nM; in experiment [5], 0.69 nM; in experiment [6], 1600 nM.

As for `CNC(=O)[C@]12C[C@@H]1[C@@H](n1cnc3c(NCc4cc(Cl)ccc4OCc4ccccc4)nc(Cl)nc31)[C@H](O)[C@@H]2O`, the Activation in experiment [1] is 49%; in experiment [2] it was 110%. The Ki was 11 nM in experiment [3], 1200 nM in experiment [4], 5.2 nM in experiment [5] and 850 nM in experiment [6].

A word on the Ki: it is the dissociation constant of the complex between target and ligand, obtained from inhibition or displacement. A high value points to weaker binding.
